For 98 molecules, inhibition results are on record in PubChem BioAssay AID463073 (The Scripps Research Institute Molecular Screening Center, 2010).

In all, about 2,000 compounds went through this assay and about 10 (0.5%) were called active. The sample holds actives, similar compounds and a random draw of the others, so the mix is not that of the screen. Values without a mark were called inactive.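 How the source made its calls: active means inhibition above 30%; inactive means the rest.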 Residues, ends and D or L forms follow the SMILES beside them.

Sequence of Protein-arginine deiminase type-4 (Homo sapiens) (Q9UM07 whole entry, looked up): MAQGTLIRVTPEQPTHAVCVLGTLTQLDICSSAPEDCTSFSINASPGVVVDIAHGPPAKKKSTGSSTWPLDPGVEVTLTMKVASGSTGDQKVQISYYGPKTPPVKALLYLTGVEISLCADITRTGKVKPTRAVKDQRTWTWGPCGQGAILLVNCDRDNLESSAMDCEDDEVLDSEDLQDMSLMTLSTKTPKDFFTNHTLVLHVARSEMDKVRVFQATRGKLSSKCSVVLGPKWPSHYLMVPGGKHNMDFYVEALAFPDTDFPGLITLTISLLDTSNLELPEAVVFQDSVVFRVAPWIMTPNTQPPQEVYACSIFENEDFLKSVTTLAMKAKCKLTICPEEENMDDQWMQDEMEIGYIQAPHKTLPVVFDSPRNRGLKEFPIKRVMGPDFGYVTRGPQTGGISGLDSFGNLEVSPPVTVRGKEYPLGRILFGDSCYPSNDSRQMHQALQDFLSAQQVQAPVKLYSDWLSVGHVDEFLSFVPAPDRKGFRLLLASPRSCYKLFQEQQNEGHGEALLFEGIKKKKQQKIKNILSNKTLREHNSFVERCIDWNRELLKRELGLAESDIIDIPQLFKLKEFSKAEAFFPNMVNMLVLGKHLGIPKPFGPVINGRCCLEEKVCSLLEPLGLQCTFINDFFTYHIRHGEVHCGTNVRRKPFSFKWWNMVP

The target in the test is Protein-arginine deiminase type-4 (Homo sapiens) (UniProt Q9UM07). As to the kind of experiment: human PAD4 inhibitors, primary screen, biochemical, fluorescence polarization (AID 463073).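 Further: 0% = PAD4 with DMSO and 100% = wells lacking PAD4.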 The note with it: recombinant PAD4, RFA probe fluorescence polarization; at 5 µM; active compounds read high. Summed up:
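Material: recombinant human PAD4 enzyme / Input: PAD4 at 2 µM in dispensed buffer, before additions / Medium: HEPES buffer pH 7.6 with 10 mM CaCl2 and TCEP / Incubation: 30-min PAD4–compound preincubation (25 °C), then 5-h probe labeling (37 °C) / Detection: fluorescence polarization, 598 nm emission after 525 nm excitation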
Consider `C[C@H](NC(=O)Nc1ccccc1F)C(=O)O`, for which the inhibition is 3.34%.

With `COc1ccc(C(=O)NC(=O)NC2(C(Cl)(Cl)Cl)OCCO2)cc1`, the inhibition is 3.68%.

In the case of `OCC1CCN(Cc2cn(Cc3ccccc3)nc2-c2cc3ccccc3o2)CC1`, the inhibition was -3.81%.

On to `COC(=O)c1[nH]c2ccc(F)cc2c1NC(=O)C1=COCCO1`, for which the inhibition was 6.4%.

In the case of `CC(OC(=O)c1cc(=O)[nH]c2ccccc12)C(=O)c1ccccc1` (stereo not drawn), the inhibition was -0.79%.

With `CC1(C)CC(C(CC(=O)N2CCCC2)Cc2ccccc2)CCO1` (stereo not drawn), the inhibition is -1.3%.

For `COc1ccc(NC2=C(Cl)C(=O)N(c3ccccc3)C2=O)c(OC)c1`, the inhibition was 7.44%.

Turning to `COc1ccc(C(=O)Nc2nc3ccccc3c(=O)[nH]2)cc1`, the inhibition was 0.21%.

For the molecule `CCOc1cc2c3c(c1)C(C)=CC(C)(C)N3C(=O)C2=O`, the inhibition is -0.07%.

For `N#CCC(N)=C(C#N)C#N`, the inhibition was 0.67%.

As to `COc1cc(=O)n(C)c2ccccc12`, the inhibition was 0.98%.

As to `CS(=O)(=O)Nc1cccc(C(=O)CC2(O)C(=O)Nc3ccc(Br)cc32)c1` (stereo not drawn), the inhibition was 0.36%.

For the molecule `CS(=O)(=O)c1cccc(C(=O)Oc2ccccc2)c1`, the inhibition was 5.29%.

`CSCCC(NC(=O)/C(=C/c1ccc2c(c1)OCO2)NC(=O)c1cccc([N+](=O)[O-])c1)C(=O)O` (stereo not drawn): the inhibition was -0.41%.

In the case of `O=C(CN1C(=O)c2ccccc2S1(=O)=O)Nc1ccccc1`, the inhibition was -2.01%.

`COC(=O)CN1CC(=O)N(c2ccccc2)C1=S`: the inhibition is -0.98%.

For the molecule `CN1CCCN=C1COC(=O)C(O)(c1ccccc1)C1CCCCC1` (stereo not drawn), the inhibition is -4.01%.

Consider `COc1ccc2oc(=O)c(-c3nc(C)cs3)cc2c1`, for which the inhibition was 3.51%.

For `OCC(O)CN1CCN(c2ccccc2)CC1` (stereo not drawn), the inhibition is -2.45%.

As for `COC(=O)C1=C(C)N(C)C(=S)NC1c1ccc(Cl)cc1` (stereo not drawn), the inhibition is 0.42%.

`Cc1ccc(CSCC(=O)N2CCCC2)cc1`: the inhibition is 0.78%.

Turning to `CC(=O)N1CC23C=CC(CC2CC12CCCCCC2)O3` (stereo not drawn), the inhibition was 0.84%.

Consider `Cn1c(=O)c2c(nc(SCCN3CCCCC3)n2C)n(C)c1=O`, for which the inhibition is 4.29%.

Take `COc1ccc(C2NCCC3(O)CCCCC23)c(OC)c1OC` (stereo not drawn): the inhibition was -0.4%.

As for `Cn1cc(CN2CCC(C(=O)N3CCCCC3)CC2)c(-c2ccccc2F)n1`, the inhibition is 4.74%.

In the case of `O=c1oc2c(CN3CCCCC3)c(O)ccc2c2c1CCCCC2`, the inhibition was -1.21%.

On to `O=C(NCCC(c1ccccc1)c1ccco1)c1cccs1` (stereo not drawn), for which the inhibition is -4.26%.

`Cc1ccc(S(=O)(=O)N[C@@H](Cc2ccccc2)C(=O)CCl)cc1`: the inhibition is 39.7% (active).

Regarding `COc1ccc(OC)c(C(=O)c2coc3ccc(O)cc23)c1`, the inhibition is -2.55%.

With `CCCCNC(=O)NS(=O)(=O)c1ccc(C)cc1`, the inhibition is 5.34%.

For the molecule `CC(C)C[C@H](NC(=O)[C@@H]1Cc2ccccc2CN1C(=O)OC(C)(C)C)C(=O)NCC1CCC(C(=O)O)CC1` (stereo partly drawn), the inhibition is 0.39%.

Turning to `CCOC(=O)c1c(C)oc2c1C(=O)c1ccccc1C2=O`, the inhibition was 61.9% (active).

With `O=C(NC(=S)Nc1nc(-c2ccccc2)cs1)c1ccco1`, the inhibition was 4.01%.

Consider `Cn1nc(-c2ccccn2)nc2c(=O)n(C)c(=O)nc1-2`, for which the inhibition is 98.2% (active).

On to `CC(=O)[C@@]1(O)CC[C@H]2[C@@H]3CCC4=CC(=O)CC[C@]4(C)[C@H]3[C@@H](O)C[C@@]21C`, for which the inhibition is -0.33%.

`CC[n+]1c(C)sc2cc(C)ccc21`: the inhibition was 0.78%.

For `COC(=O)c1[nH]c(=O)c2ccccc2c1O`, the inhibition was 66.5% (active).

For `CC(=O)OC[C@H]1O[C@@H](Sc2cccc3cccnc23)[C@H](OC(C)=O)[C@@H](OC(C)=O)[C@H]1OC(C)=O`, the inhibition was 1.27%.

Take `CC(C)CN1CCN(Cc2ccc3ncccc3c2)CC1CCO` (stereo not drawn): the inhibition was 5.67%.

Regarding `COc1ccc(C(=O)/C=C/c2cc(C(=O)O)cc3c2OCOC3)c(O)c1`, the inhibition was 3%.

As for `COc1ccc(NC(=O)CC2C(=O)N(C)C(=S)N2Cc2ccncc2)cc1` (stereo not drawn), the inhibition was -3.53%.

In the case of `C/C(=N\NC(=O)c1ccccc1[N+](=O)[O-])c1ccc(Br)s1`, the inhibition was -5.19%.

`COc1ccc(C2(CCN=Cc3ccc(N(C)C)cc3)CCOC(C)(C)C2)cc1` (stereo not drawn): the inhibition is 4.88%.

Consider `CC(NC(=O)OCc1ccccc1)C(=O)N1CC(O)CC1C(=O)O` (stereo not drawn), for which the inhibition was 6.64%.

For `Cc1cc(C)c(NC(=O)NC(=O)C(Cl)(Cl)Cl)c(C)c1`, the inhibition was -2.27%.

`CCn1c(O)c(/C=C2\C=Nc3ccccc32)sc1=O`: the inhibition is 6.23%.

For `CCN1C(=O)C(CC(=O)Nc2ccc(OC)cc2)N(CCc2ccc(F)cc2)C1=S` (stereo not drawn), the inhibition is 3.71%.

Regarding `COc1ccc(NS(=O)(=O)c2ccc(N)cc2)nn1`, the inhibition was 0.73%.

Turning to `O=c1c(-c2ccccc2)c(O)c2cccc3c2n1CCC3`, the inhibition was 5.09%.

Regarding `Cn1c2c(c(=O)[nH]c1=O)C(c1ccc(O)cc1)C1=C(N2)c2ccccc2C1=O` (stereo not drawn), the inhibition was 4.81%.

As to `COc1ccc2c(C=O)cn(C)c2c1`, the inhibition was -2.41%.

As for `O=C(CSCc1ccccc1)NCCCN1CCOCC1`, the inhibition is -0.81%.

Regarding `CCOC(=O)C1C(=O)OC(C)(C)C1C(C)C(=O)c1ccc(C)cc1` (stereo not drawn), the inhibition is -0.2%.

As to `COc1ccc(C2C3C(C)=NN=C3CC(C)(O)C2C(C)=O)cc1` (stereo not drawn), the inhibition is -7.27%.

In the case of `COc1cc(CNCCc2ccccc2F)ccc1OCC(=O)N1CCCCC1`, the inhibition was -1.57%.

Regarding `COc1ccc(OC(C)C(=O)Nc2ccccc2F)cc1` (stereo not drawn), the inhibition is -0.2%.

`CC(C)CC(NC(=O)c1cccc(Cl)c1)C(=O)O` (stereo not drawn): the inhibition was -0.07%.

Turning to `CCN1CCn2c3c(c4cc(Cl)ccc42)CCCC31` (stereo not drawn), the inhibition is 0.84%.

In the case of `COc1cc(NC(=S)NN2CCN(C)CC2)cc(OC)c1OC`, the inhibition was -5.47%.

Regarding `CCOC(=O)n1c(=O)oc2ccccc21`, the inhibition is -6.44%.

Take `O=C(NCCc1nc2ccccc2[nH]1)c1cccc(Br)c1`: the inhibition was 2.09%.

In the case of `CCOC(=O)C(NC(C)=O)C(O)c1ccc([N+](=O)[O-])cc1` (stereo not drawn), the inhibition is 3%.

`Cn1nc(-c2ccc(Cl)cc2)nc2c(=O)n(C)c(=O)nc1-2`: the inhibition was 90.7% (active).

Take `COC1=C(N)C(=O)c2nc(-c3nc(C(=O)O)c(C)c(-c4ccc(OC)c(OC)c4O)c3N)ccc2C1=O`: the inhibition is 92.5% (active).

In the case of `CCOC(=O)C(NC(=O)CCC(=O)Nc1ccc(S(N)(=O)=O)cc1)C(O)c1ccccc1` (stereo not drawn), the inhibition is -0.41%.

On to `CCOC(=O)c1cnc2ccccc2c1NCCO`, for which the inhibition was 1.39%.

As for `CSc1ccc(CN2CCN(CCC(C)C)C(CCO)C2)cc1` (stereo not drawn), the inhibition is -2.67%.

Turning to `CC(C)NS(=O)(=O)c1ccc(OCC(=O)Nc2cccc(F)c2)cc1`, the inhibition was 2.86%.

As to `COc1ccc(CCNC(=O)CC(c2ccccc2)c2cccc(C)c2O)cc1OC` (stereo not drawn), the inhibition was 1.59%.

Turning to `CCNCCC(CCC(C)C)c1ccc2c(c1)OCO2` (stereo not drawn), the inhibition was 2.15%.

In the case of `CC(C)CC(=O)NC(NC(=O)CC(C)C)c1cccc([N+](=O)[O-])c1`, the inhibition was -2.91%.

As to `C=C(C)Cn1c(NCCOC)nc2c1c(=O)[nH]c(=O)n2C`, the inhibition is 1.67%.

Consider `CCNC(=O)c1sc2cc(C)ccc2c1Cl`, for which the inhibition was 0.99%.

`CCOc1cccc(N2C(=O)CC(N(CCc3ccc(OC)c(OC)c3)C(=O)CC)C2=O)c1` (stereo not drawn): the inhibition was 4.11%.

Take `CC1(C)C(=O)OC(C(=O)c2ccc(Cl)cc2)C(C)(C)C1=O` (stereo not drawn): the inhibition is -1.03%.

`C[N+](C)(C)CCCC(=O)c1ccc2c(c1)OCO2`: the inhibition is 3.91%.

Regarding `CCOC(=O)c1ccc2[nH]c(C)c(CCC(C)=O)c(=O)c2c1`, the inhibition is -4.46%.

For the molecule `CC1(C)C(=O)OC(/C=C\c2ccccc2)C(C)(C)C1=O` (stereo not drawn), the inhibition is -4.36%.

Regarding `COc1cccc(OC)c1C(=O)NCCSC1CCCCC1`, the inhibition is -2.94%.

On to `CCOc1ccc(N2C(=O)CNC2=S)cc1`, for which the inhibition was 0.84%.

As to `c1ccc(-c2ccccn2)nc1`, the inhibition was 0.78%.

On to `CC(NC(=O)c1ccc(OC2CCN(Cc3ccccn3)CC2)cc1)c1ccccc1` (stereo not drawn), for which the inhibition was -1.87%.

On to `O=C1CC[C@@H](CN(Cc2ccccc2)Cc2cn[nH]c2-c2cc3ccccc3o2)N1`, for which the inhibition was -4.5%.

Turning to `COc1ccc(CN2CCCC(C(=O)c3ccc(Cl)cc3)C2)cc1Cn1cccn1` (stereo not drawn), the inhibition is -0.23%.

On to `Cc1nc(C2CC(=O)OC23CCCCC3)cs1` (stereo not drawn), for which the inhibition is -0.47%.

Consider `COC(=O)c1[nH]c2ccccc2c1NC(=O)CN1CCN(C/C=C/c2ccccc2)CC1`, for which the inhibition is 0.97%.

Take `COc1ccc(OC)c(S(=O)(=O)N2CCCc3ccccc32)c1`: the inhibition was 1.48%.

With `CC(=O)OCC1OC(n2ccc(=O)[nH]c2=O)C(O)C1O` (stereo not drawn), the inhibition was 1.17%.

`COc1ccc(-c2csc(-c3cccnc3)n2)cc1C`: the inhibition was -0.79%.

Turning to `CC1(C)CC(=O)C(C2(O)C(=O)Nc3ccccc32)CO1` (stereo not drawn), the inhibition was 7.91%.

In the case of `NS(=O)(=O)c1cc2c(cc1Cl)NC(CSCc1ccccc1)=NS2(=O)=O`, the inhibition is 0.58%.

For the molecule `CC(=O)N1CCN(c2ccc(OC[C@H]3CO[C@](Cn4ccnc4)(c4ccc(Cl)cc4Cl)O3)cc2)CC1`, the inhibition was 6.45%.

Regarding `COc1ccc(C2NC(C(=O)O)Cc3c2[nH]c2ccccc32)cc1CN1CCN(c2ccc(F)cc2)CC1` (stereo not drawn), the inhibition is 6.02%.

For the molecule `Cc1ccc(S(=O)(=O)NC(C(=O)Oc2ccc3c(C(F)(F)F)cc(=O)oc3c2)c2ccccc2)cc1` (stereo not drawn), the inhibition was 6.06%.

With `CC(=O)[C@@]1(O)CC[C@H]2[C@@H]3C[C@H](C)C4=CC(=O)C=C[C@]4(C)[C@@]3(F)[C@@H](O)C[C@@]21C`, the inhibition is -5.68%.

Consider `Cc1nc2cc3ccccc3cc2c(=O)[nH]1`, for which the inhibition is -2.65%.

`CC(=O)NC(CC(C)C)C(=O)NC(Cc1ccccc1)C(N)=O` (stereo not drawn) (Ac-Leu-Phe-NH2; configuration not given here): the inhibition is 1.27%.

Consider `O=C(c1ccc(-c2ccccc2)c(F)c1)C1CCCN(C(=O)c2cncs2)C1` (stereo not drawn), for which the inhibition is 3.12%.
